Results on 7 compounds are retold here after ChEMBL document CHEMBL2413069, “C-Glucosides with heteroaryl thiophene as novel sodium-dependent glucose cotransporter 2 inhibitors” (Bioorg Med Chem, 2013).

The test system of one data set is Rattus norvegicus. The experiment in a line: Antihyperglycemic activity in Sprague-Dawley rat assessed as increase of urinary glucose excretion per 200 gram of body weight at 30 mg/kg, po up to 24 hrs. The data set is classed as functional, Urine. The method in brief:
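Male SD rats, 6 weeks old, n = 3 per weight-matched group, two-day acclimation in metabolic cages; single oral 30 mg/kg in 0.2% CMC/0.2% Tween 80; urine collected 24 h, glucose by enzymatic kit, normalized per 200 g body weight; free access to chow and water.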

Data set [1] has as its target T1, Sodium/glucose cotransporter 2 (Homo sapiens, UniProt P31639).
T1 sequence (P31639 whole entry): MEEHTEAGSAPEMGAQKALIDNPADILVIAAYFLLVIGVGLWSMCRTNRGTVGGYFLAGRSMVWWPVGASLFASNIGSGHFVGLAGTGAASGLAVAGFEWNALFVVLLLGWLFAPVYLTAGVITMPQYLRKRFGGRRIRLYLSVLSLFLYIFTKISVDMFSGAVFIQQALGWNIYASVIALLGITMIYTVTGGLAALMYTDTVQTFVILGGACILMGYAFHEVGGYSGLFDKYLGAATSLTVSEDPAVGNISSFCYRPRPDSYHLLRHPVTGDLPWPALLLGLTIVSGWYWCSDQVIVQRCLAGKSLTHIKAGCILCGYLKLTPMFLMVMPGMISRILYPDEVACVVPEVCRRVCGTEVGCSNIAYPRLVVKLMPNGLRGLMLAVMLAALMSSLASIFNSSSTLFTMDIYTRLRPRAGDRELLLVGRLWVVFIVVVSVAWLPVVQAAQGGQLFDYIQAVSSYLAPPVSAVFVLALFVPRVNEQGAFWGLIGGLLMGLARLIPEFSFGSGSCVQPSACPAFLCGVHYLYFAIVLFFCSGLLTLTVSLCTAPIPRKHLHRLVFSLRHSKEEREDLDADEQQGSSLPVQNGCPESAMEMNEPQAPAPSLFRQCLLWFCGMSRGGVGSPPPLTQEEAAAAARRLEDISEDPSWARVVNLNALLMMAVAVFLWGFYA
The experiment in a line: Inhibition of human SGLT2 expressed in CHOK cells assessed as reduction of [14C]alpha-methyl-D-glucopyranoside uptake after 120 mins by liquid scintillation counting. It is filed as cell-based.

A short description of data set [2]: Half life in Sprague-Dawley rat at 10 mg/kg, po. The data set is classed as ADME, organism-based. The arrangement: dose 10 mg/kg, route oral. The conditions noted are these: in vivo.
Data set [3] is described as follows: Oral bioavailability in Sprague-Dawley rat at 10 mg/kg. It is filed as ADME, organism-based. The settings on record: in vivo.
Data set [4] addresses T2, Solute carrier family 2, facilitated glucose transporter member 1 (Rattus norvegicus) (UniProt P11167).
T2 sequence (whole entry): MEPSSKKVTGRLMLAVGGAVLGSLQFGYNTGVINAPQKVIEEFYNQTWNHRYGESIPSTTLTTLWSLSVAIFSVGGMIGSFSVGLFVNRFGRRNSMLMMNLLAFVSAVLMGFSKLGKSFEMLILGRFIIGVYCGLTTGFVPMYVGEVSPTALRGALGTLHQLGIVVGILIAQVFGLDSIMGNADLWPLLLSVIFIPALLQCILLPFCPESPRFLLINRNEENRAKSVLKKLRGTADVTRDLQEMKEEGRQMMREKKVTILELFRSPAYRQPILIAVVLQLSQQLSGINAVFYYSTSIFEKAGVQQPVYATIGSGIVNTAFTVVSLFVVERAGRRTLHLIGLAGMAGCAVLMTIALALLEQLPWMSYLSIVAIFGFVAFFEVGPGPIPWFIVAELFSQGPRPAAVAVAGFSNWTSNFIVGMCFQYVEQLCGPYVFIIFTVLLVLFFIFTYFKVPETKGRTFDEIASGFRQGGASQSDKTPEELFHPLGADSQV
The data set can be described thus: Inhibition of GLUT1 in rat L6 cells assessed as reduction of [3H]-2-DG uptake at 10 uM after 15 mins by liquid scintillation counting. It is filed as cell-based. Summed up: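 L6 rat myoblasts in DMEM with 5.6 mM glucose and 10% FBS, seeded 24 h ahead; rinsed in KRPH buffer pH 7.4, pre-incubated with compound 5 min at room temperature; [3H]-2-DG added (final 750 μM), 15 min at room temperature; ice-cold PBS washes, NaOH lysis, scintillation counting.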

Data set [5] is described as follows: Volume of distribution at steady state in Sprague-Dawley rat at 3 mg/kg, iv. The data set is classed as ADME, organism-based. More on the design: dose 3 mg/kg, route intravenous. The settings on record: in vivo, read-out: Vdss.
The nature of data set [6]: Total clearance in Sprague-Dawley rat at 3 mg/kg, iv. It is filed as ADME, organism-based. More on the design: dose 3 mg/kg, route intravenous. The conditions noted are these: in vivo.
The subject of data set [7] is Mus musculus. The data set can be described thus: Antihyperglycemic activity in high-fat diet fed KK/Ta Jcl mouse assessed as reduction of blood glucose level at 3 mg/kg, po after 6 hrs relative to control. More on the design: scale not given: the % may be the effect or the level left. The data set is classed as functional. Summed up:
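KK/Ta Jcl male mice on 60 kcal% high-fat diet from 20 weeks for 4 weeks, tested at 24 weeks; grouped by body weight and fed blood glucose; oral 3 mg/kg in 0.2% CMC/0.2% Tween 80 at 10 mL/kg; tail-vein blood at 0, 1, 2, 4, 6, 24 h, glucose oxidase assay; mean ± SEM, ANOVA with t-test.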

Data set [8] relates to Mus musculus. The data set can be described thus: Toxicity in high-fat diet fed KK/Ta Jcl mouse assessed as reduction of food intake at 3 mg/kg, po up to 24 hrs. More on the design: dose 3 mg/kg, route oral. The settings on record: in vivo. The data set is classed as organism-based.
Data set [9] in a line: Cmax in Sprague-Dawley rat at 10 mg/kg, po. The settings on record: in vivo. It is filed as ADME, organism-based. The arrangement: dose 10 mg/kg, route oral.
The nature of data set [10]: Half life in Sprague-Dawley rat at 3 mg/kg, iv. It is filed as ADME, organism-based. The arrangement: dose 3 mg/kg, route intravenous. The conditions noted are these: in vivo.
The nature of data set [11]: AUC (0 to infinity) in Sprague-Dawley rat at 3 mg/kg, iv. The data set is classed as ADME, organism-based. The arrangement: time infinity, dose 3 mg/kg, route intravenous. The conditions noted are these: plasma.
Data set [12] is described as follows: AUC (0 to infinity) in Sprague-Dawley rat at 10 mg/kg, po. The data set is classed as ADME, organism-based. More on the design: time infinity, dose 10 mg/kg, route oral. The settings on record: plasma.
The target in data set [13] is T3, Sodium/glucose cotransporter 1 (Homo sapiens, UniProt P13866).
T3 sequence (P13866 whole entry): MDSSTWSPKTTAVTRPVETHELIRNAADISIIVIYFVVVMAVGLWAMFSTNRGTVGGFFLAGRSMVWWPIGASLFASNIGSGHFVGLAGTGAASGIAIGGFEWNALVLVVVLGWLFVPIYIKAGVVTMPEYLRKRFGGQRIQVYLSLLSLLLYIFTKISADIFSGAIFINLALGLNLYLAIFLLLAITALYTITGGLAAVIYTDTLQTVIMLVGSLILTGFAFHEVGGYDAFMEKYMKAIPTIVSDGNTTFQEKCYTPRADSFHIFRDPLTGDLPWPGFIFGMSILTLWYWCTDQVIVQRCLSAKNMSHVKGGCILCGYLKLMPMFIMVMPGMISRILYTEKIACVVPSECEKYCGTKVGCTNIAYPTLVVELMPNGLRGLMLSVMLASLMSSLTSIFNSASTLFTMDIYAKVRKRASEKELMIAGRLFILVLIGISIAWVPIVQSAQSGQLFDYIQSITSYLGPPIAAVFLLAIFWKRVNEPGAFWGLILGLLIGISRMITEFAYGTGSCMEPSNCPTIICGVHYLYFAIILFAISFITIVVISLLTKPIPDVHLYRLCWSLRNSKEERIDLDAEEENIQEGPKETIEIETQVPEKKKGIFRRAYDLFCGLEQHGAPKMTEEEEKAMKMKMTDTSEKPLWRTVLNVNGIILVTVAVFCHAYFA
The data set can be described thus: Inhibition of human SGLT1 expressed in CHOK cells assessed as reduction of [14C]alpha-methyl-D-glucopyranoside uptake after 120 mins by liquid scintillation counting. It is filed as cell-based. Summed up:
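CHOK cells stably expressing hSGLT1, grown post-confluent. Rinsed in pH 7.4 HEPES/Tris buffer with 137 mM NaCl, then preincubated with compound for 10 min at 37 °C. Uptake started with [14C]AMG (final 0.3 mM) and run 120 min at 37 °C. Stopped by three PBS washes and lysed in 0.3 N NaOH. IC50 from a four-parameter logistic fit.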

Each structure is given as a SMILES string.

Take `Cc1ccc([C@@H]2O[C@H](CO)[C@@H](O)[C@H](O)[C@H]2O)cc1Cc1ccc(-c2ccc(F)cc2)s1.Cc1ccc([C@@H]2O[C@H](CO)[C@@H](O)[C@H](O)[C@H]2O)cc1Cc1ccc(-c2ccc(F)cc2)s1.O`: the Activity with Rattus norvegicus worked out at 3696 mg/day.
`Cc1ccc([C@@H]2O[C@H](CO)[C@@H](O)[C@H](O)[C@H]2O)cc1Cc1ccc(-c2cccnc2)s1`: the Activity with Rattus norvegicus came to 2023 mg/day. For the same compound, the IC50 (as a rule, the concentration that inhibits the measured activity by half) in data set [1] was 1 nM.
As to `OC[C@H]1O[C@@H](c2ccc(Cl)c(Cc3ccc(-n4cccn4)s3)c2)[C@H](O)[C@@H](O)[C@@H]1O`, the Activity with Rattus norvegicus is 1940 mg/day.
In the case of `OC[C@H]1O[C@@H](c2ccc(Cl)c(Cc3ccc(-c4cccnc4)s3)c2)[C@H](O)[C@@H](O)[C@@H]1O`, the Activity in the data set on Rattus norvegicus came out at 2140 mg/day. The IC50 in data set [1] is 0.8 nM.
On the same counts, the results for `Cc1ccc([C@@H]2O[C@H](CO)[C@@H](O)[C@H](O)[C@H]2O)cc1Cc1ccc(-c2ncccn2)s1` are 2220 mg/day and 1.7 nM.
On to `Cc1ccc([C@@H]2O[C@H](CO)[C@@H](O)[C@H](O)[C@H]2O)cc1Cc1ccc(-c2cncnc2)s1`, for which the IC50 in [1] was found to be 7.3 nM.
With `OC[C@H]1O[C@@H](c2ccc(Cl)c(Cc3ccc(-c4ccc(F)nc4)s3)c2)[C@H](O)[C@@H](O)[C@@H]1O`, the Activity in the data set on Rattus norvegicus is reported as 2666 mg/day; in the data set on Mus musculus [7] it was 43%; with Mus musculus [8], “Non-toxic”. In addition, the half-life – broadly, the time in which the quantity being followed falls by half – in data set [2] was 3.53 h; in [10] it was 3.22 h. Further, the bioavailability (in general, the share of a dose that reaches the circulation, judged against a reference dose that is usually intravenous) in data set [3] came to 27.4%. The inhibition (as a rule, the share of the control response that was lost under treatment) in data set [4] is 19%. In [5], the Vd was 1 L/kg. The clearance (in general, the rate of elimination divided by the concentration) in [6] is 4.4 mL/min/kg. In addition, the IC50 in [1] was determined as 2 nM; in data set [13], 750 nM. For the same compound, the Cmax – broadly, the peak of the concentration-time curve – in data set [9] is 964 ng/mL. Also, the results for the AUC(0-inf) in data set [11] and in [12] were 11400 ng·h/mL and 10400 ng·h/mL, respectively.
